Source: PubChem
TCR-CD3 inh: inhibitors of human TCR-CD3 interaction, primary screen, biochemical, fluorescence, TAMRA-labeled TCR probe; 0.37% of 360,000 active; inhibition, % at 9.4 µM; AID 651800, 2012; in the data active = inhibition above about 19%;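 also: recombinant mutant TCR 2C K166C tagged with TAMRA read by polarization; 0% = receptor in buffer alone and 100% = receptor with positive control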
SIAE primary: human SIAE inhibitors, primary screen, biochemical, fluorescence polarization, FP-Rh probe, 1536-well HTS | 0.69% of 370,000 active | AID 1053197, 2014 | Sialate O-acetylesterase (Homo sapiens), Q9HAT2 | inhibition, % at 9.66 µM | SIAE FP-Rh probe binding;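 active = inhibition above a cutoff: mean of compounds within the control limits plus 3 SD of those, cut at about 17% in these data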;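 also: 0% = plate median of compound wells and 100% = probe without SIAE protein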
HTRA1 inhibitor: HTRA1 serine protease inhibitors, primary screen, biochemical, fluorescence polarization, HTS. Q92743. recombinant HTRA1, FP-rhodamine activity-based probe. inhibition, % at 5.96 µM. 0.5% of 340,000 active; in the data active = inhibition above about 36%;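 also: 0% = enzyme with DMSO and 100% = wells lacking enzyme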
Tn7 DDE FP: inhibitors of Tn7 peptide binding to fibrin DD(E), primary screen, biochemical, fluorescence polarization, human fibrin, Tn7 probe; Fibrinogen beta chain (Homo sapiens), P02675; FP displacement of FITC-Tn7 peptide from fibrin DD(E); 0% = median of compound wells per plate; inhibition, % at 8.3 µM; 0.13% of 370,000 active;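 active = inhibition above the mean of compounds falling within the control limits plus 3 SD of them, cut at about 14% in these data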;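 also: 0% = plate median of compound wells and 100% = 10 µM Aha-Tn7 peptide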
Target sequence (P02675 whole entry, looked up): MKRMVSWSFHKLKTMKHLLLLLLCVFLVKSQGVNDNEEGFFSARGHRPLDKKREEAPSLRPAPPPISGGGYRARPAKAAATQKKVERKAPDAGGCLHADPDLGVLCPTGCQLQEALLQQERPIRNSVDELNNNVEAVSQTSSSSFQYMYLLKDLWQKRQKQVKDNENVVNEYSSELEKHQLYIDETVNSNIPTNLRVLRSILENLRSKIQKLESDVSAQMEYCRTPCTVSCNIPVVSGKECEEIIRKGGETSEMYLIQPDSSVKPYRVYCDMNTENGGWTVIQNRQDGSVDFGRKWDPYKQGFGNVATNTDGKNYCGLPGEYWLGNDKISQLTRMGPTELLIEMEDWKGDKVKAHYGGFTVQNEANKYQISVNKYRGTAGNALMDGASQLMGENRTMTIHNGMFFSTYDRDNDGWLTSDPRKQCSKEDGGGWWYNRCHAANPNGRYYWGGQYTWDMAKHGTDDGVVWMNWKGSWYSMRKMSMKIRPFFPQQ
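Measure: % inhibition scaled between sample-field median and high-control FP; Test system: human fibrin DD(E); Quantity: 2 µM final DD(E) protein; Doses: one dose, 8.3 µM nominal; Schedule: compound with protein 10 min, then 3 h after probe, room temperature; Detection: fluorescence polarization; Medium: Tris buffer with calcium and detergent, pH 7.8.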
DDE Tn6 FP inh: inhibitors of Tn6 peptide binding to fibrin DD(E), primary screen, biochemical, fluorescence polarization, human fibrin, Tn6 probe; Fibrinogen beta chain (Homo sapiens), P02675; Fibrin DD(E) TRITC-Tn6 fluorescence polarization displacement; 0.21% of 370,000 active; inhibition, % at 8.3 µM; AID 720509, 2013;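 active = inhibition above a per-campaign cutoff: mean of compounds within control limits plus 3 SD, cut at about 15% in these data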;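 also: 0% = median of all compound wells on the plate and 100% = blocking peptide control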
ABHD4 inh: ABHD4 inhibitors, primary screen, biochemical, fluorescence polarization, mouse; purified mABHD4, FP-Rh probe fluorescence polarization; inhibition, % at 8.92 µM; AID 720543, 2013; 0.54% of 370,000 active; (Lyso)-N-acylphosphatidylethanolamine lipase (Mus musculus), Q8VD66;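 active = inhibition exceeding the mean over every tested compound plus 3 SD, cut at about 30% in these data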;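 also: 0% = plate median of compound wells and 100% = S159A mutant with DMSO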
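Assay system: wild-type mouse ABHD4 protein; compound: single nominal dose of 8.92 µM, 0.89% DMSO final; schedule: 45 min + 60 min at 25 °C; measured by: FP readout, ex 525 nm / em 598 nm; evaluation: % inhibition of FP-Rh probe binding versus controls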
Tn7 DDE conf: inhibitors of Tn7 peptide binding to fibrin DD(E), confirmation, biochemical, fluorescence polarization, human fibrin, Tn7 probe; shares compounds with Tn7 DDE FP; FP displacement of TRITC-Tn7 peptide from DD(E); 0% set at plate's compound-well median; AID 720628, 2013; 5% of 460 active; inhibition, % at 8.3 µM;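 active = inhibition above the campaign cutoff, the mean of compounds within control limits plus 3 SD, cut at about 14% in these data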;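 also: 100% = median FP of high control wells holding Aha-Tn7 inhibitor peptide; displacers lower polarization since freed probe rises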
Tn7 DDE ctr: counter-screen hit for Tn7 peptide-fibrin DD(E) binding disruption; shares compounds with Tn7 DDE FP; 3% of 460 active; TRITC-Tn7 probe displacement, fluorescence polarization; inhibition, % at 8.3 µM; AID 720633;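 active = inhibition above the cutoff, the mean of compounds lying between the control bounds plus 3 SD of those compounds, cut at about 17% in these data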;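 also: 0% = median of compound sample wells and 100% = excess unlabeled Aha-Tn7 peptide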
The depositor's hits bear a star. This is a sample that favours compounds with a hit; in the whole collection about 1.8% have one here.

What do the screens show for `O=C(NCCOc1ccc(F)cc1)C1CCC(=O)N(CCN2CCOCC2)C1` (stereo not drawn)?
TCR-CD3 inh: -3.8; SIAE primary: -9.7; HTRA1 inhibitor: 1.6; Tn7 DDE FP: 0.9; DDE Tn6 FP inh: -0.3; ABHD4 inh: -11.7

What do the screens show for `O=C(NCc1ccccc1)C(c1cccs1)N(C(=O)c1csnn1)C1CC1` (stereo not drawn)?
TCR-CD3 inh: 2.4; SIAE primary: -5.8; HTRA1 inhibitor: 2.5; Tn7 DDE FP: 4.8; DDE Tn6 FP inh: -3.7; ABHD4 inh: -0.1

What do the screens show for `COc1ccc(NC(=O)c2cc3ccccc3cc2OC)cc1OC`?
TCR-CD3 inh: 5.4; SIAE primary: -0.2; HTRA1 inhibitor: -6.4; Tn7 DDE FP: 0.9; DDE Tn6 FP inh: 9.5; ABHD4 inh: 0.8

How did Cc1ccc(C)c(NC(=O)[C@@H]2CCCN2S(=O)(=O)c2cccc3cccnc23)c1 do in these assays?
SIAE primary: -3.6; Tn7 DDE FP: -5.5; DDE Tn6 FP inh: 2.0; ABHD4 inh: -0.2

Results for Cc1ccc(S(=O)(=O)N2CCCC2CNC(=O)C(=O)Nc2ccccc2)cc1 (stereo not drawn) ?
TCR-CD3 inh: 1.0; SIAE primary: 2.9; HTRA1 inhibitor: -9.6; Tn7 DDE FP: -2.2; DDE Tn6 FP inh: -4.9; ABHD4 inh: -4.2

Results for CC1CN(C(=O)c2ccccc2)OC(c2ccc3c(c2)OCO3)O1 (stereo not drawn) ?
TCR-CD3 inh: -0.9; SIAE primary: -0.1; HTRA1 inhibitor: -0.7; Tn7 DDE FP: 14.5*; DDE Tn6 FP inh: 5.7; ABHD4 inh: 6.3; Tn7 DDE conf: -3.4; Tn7 DDE ctr: -1.0

What do the screens show for `COc1ccc(/C=C/C(=O)OCC(=O)NC(C)CCc2ccccc2)cc1OC` (stereo not drawn)?
TCR-CD3 inh: 8.0; SIAE primary: -0.7; HTRA1 inhibitor: -4.2; Tn7 DDE FP: 14.0*; DDE Tn6 FP inh: 7.2; ABHD4 inh: -3.5; Tn7 DDE conf: 1.2; Tn7 DDE ctr: -2.2

How did CC(C)CNC(=O)C1Nc2ccc(OC(F)(F)F)cc2C2C=CCC12 (stereo not drawn) do in these assays?
TCR-CD3 inh: -7.5; SIAE primary: 4.0; HTRA1 inhibitor: 9.0; Tn7 DDE FP: -0.6; DDE Tn6 FP inh: 1.1; ABHD4 inh: 11.4

What do the screens show for `O=c1[nH]cnc2c1c(-c1ccccc1)cn2-c1ccccc1`?
TCR-CD3 inh: -7.0; SIAE primary: 0.2; HTRA1 inhibitor: -8.6; Tn7 DDE FP: 17.2*; DDE Tn6 FP inh: 7.2; ABHD4 inh: 5.4; Tn7 DDE conf: 2.2; Tn7 DDE ctr: -7.5

Results for COc1ccc(-c2ccc([C@H]3[C@H]4C=CC[C@@H](C)[C@@H]4C(=O)N3Cc3ccccc3)c(F)c2)cc1OC ?
TCR-CD3 inh: 3.6; SIAE primary: 2.7; HTRA1 inhibitor: -88.7; Tn7 DDE FP: 14.2*; DDE Tn6 FP inh: -8.7; ABHD4 inh: -9.2; Tn7 DDE conf: 1.8; Tn7 DDE ctr: -11.9

How did O=C1C=C(NNC(=O)c2cccnc2)CC(c2ccco2)C1 (stereo not drawn) do in these assays?
TCR-CD3 inh: 1.7; SIAE primary: 8.2; HTRA1 inhibitor: 8.4; Tn7 DDE FP: 16.1*; DDE Tn6 FP inh: -8.0; ABHD4 inh: 14.2; Tn7 DDE conf: -1.2; Tn7 DDE ctr: -13.7

What do the screens show for `O=C(O)c1cc(=O)c2ccccc2[nH]1`?
TCR-CD3 inh: 4.6; SIAE primary: 6.6; HTRA1 inhibitor: 5.0; Tn7 DDE FP: 14.1*; DDE Tn6 FP inh: 2.0; ABHD4 inh: 2.4; Tn7 DDE conf: -6.0; Tn7 DDE ctr: -8.4

Results for N/C(=N\OC(=O)c1ccc2c(c1)OCO2)c1ccncc1 ?
TCR-CD3 inh: -3.2; SIAE primary: 1.0; HTRA1 inhibitor: -1.0; Tn7 DDE FP: 14.9*; DDE Tn6 FP inh: -2.7; ABHD4 inh: -7.3; Tn7 DDE conf: 8.1; Tn7 DDE ctr: 3.6

How did CC(C)NC(=O)N(C)C[C@H]1OCCCC[C@H](C)Oc2ccc(NS(=O)(=O)c3ccccc3)cc2C(=O)N([C@H](C)CO)C[C@H]1C do in these assays?
TCR-CD3 inh: -4.5; SIAE primary: -3.3; HTRA1 inhibitor: -1.5; Tn7 DDE FP: 6.2; DDE Tn6 FP inh: 0.0; ABHD4 inh: 0.3

Results for CCCN(C(=O)COC(=O)COc1c(C)cccc1C)c1c(N)n(Cc2ccccc2)c(=O)[nH]c1=O ?
TCR-CD3 inh: 0.5; SIAE primary: 0.2; HTRA1 inhibitor: 0.0; Tn7 DDE FP: 13.8*; DDE Tn6 FP inh: -7.2; ABHD4 inh: -2.5; Tn7 DDE conf: 0.0; Tn7 DDE ctr: -3.0

What do the screens show for `CCOC(=O)[C@]12CCCC3=C1N(CCC3)C(=O)[C@@H](CC(=O)NCc1cccc3ccccc13)C2`?
SIAE primary: -5.5; Tn7 DDE FP: 0.3; DDE Tn6 FP inh: 3.5; ABHD4 inh: -1.5

What do the screens show for `C#CCNC(=O)C[C@@H]1C(=O)N(CC=C)C2=CCCCC[C@]21C(=O)OC`?
SIAE primary: -2.6; Tn7 DDE FP: 4.4; DDE Tn6 FP inh: 1.0; ABHD4 inh: 6.9

What do the screens show for `COc1ccc(C(C)(C)C)cc1NC(=O)c1cncc(Br)c1`?
TCR-CD3 inh: -1.1; SIAE primary: -1.3; HTRA1 inhibitor: -22.2; Tn7 DDE FP: 15.7*; DDE Tn6 FP inh: 4.8; ABHD4 inh: -7.1; Tn7 DDE conf: 0.7; Tn7 DDE ctr: -1.3

What do the screens show for `C=CCOc1ccc2c(c1)CCC1C2CCC2(C)C(O)C(O)CC12` (stereo not drawn)?
TCR-CD3 inh: -2.4; SIAE primary: -1.5; HTRA1 inhibitor: -16.1; Tn7 DDE FP: 14.4*; DDE Tn6 FP inh: 3.0; ABHD4 inh: -9.4; Tn7 DDE conf: 3.1; Tn7 DDE ctr: -0.9

Results for CNC(=O)Cn1ncc2c(C)n(Cc3ccc(C)cc3)c(C)c2c1=O ?
TCR-CD3 inh: -2.8; SIAE primary: -1.4; HTRA1 inhibitor: -1.0; Tn7 DDE FP: 14.1*; DDE Tn6 FP inh: -1.3; ABHD4 inh: -10.5; Tn7 DDE conf: -1.5; Tn7 DDE ctr: 0.2

How did CCC(C)[C@H](NC(=O)N1CCC(C)CC1)C(=O)O (stereo partly drawn) do in these assays?
TCR-CD3 inh: 9.4; SIAE primary: 4.7; HTRA1 inhibitor: 4.9; Tn7 DDE FP: 14.3*; DDE Tn6 FP inh: 8.1; ABHD4 inh: 4.1; Tn7 DDE conf: -3.1; Tn7 DDE ctr: -7.8
